Reference: the RNAGym collection of RNA variant scans (doi:10.1126/science.aae0568)
Fewer inactive variants are shown than the library holds.

B1: tRNA (parent)
chain: GUUCCGUUGGCGUAAUGGUAACGCGUCUCCCUCCUAAGGAGAAGACUGCGGGUUCGAGUCCCGUACGGAACG

Variants of: B1
Assay: yeast fitness relative to wild type (ratio to wild type); higher = fitter; tRNA-Arg(CCU), competitive growth, 37 C, YPD
In short: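 Genotype frequency changes were the basis for Darwinian fitness relative to wild type. The frequencies came from 100-nucleotide paired-end sequencing of gene amplicons from the start population and each end population of pooled yeast strains with tRNA-Arg(CCU) gene variants at the native locus. Competition ran in YPD at 37°C for 24 hours in six replicates, genotypes needed ≥ 100 starting reads, and estimates < 0.5 were set to 0.5.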

Row | Variant | yeast fitness
1 | GUUCCGUUGGUGUAAUGGUAACGCGUCUCCCUCCUAAGGAGAAGUCUGCGGGUUCGAGUCCCGUCCGGAACG [C11U A45U A65C] | 0.733
2 | GUUCCGUUGGUGUAAUGGUAACGCGUCUCCCUCCUAAGGUGAAGACUGCCGGUUCGACACCCGUACGGAACG [C11U A40U G50C G58C U59A] | 0.564
3 | GUUCCGUUGGUGUAAUGGUAACGCGUCUCCCUCCUAAGGAGAAGACUGCGGGUUCGGGCCCCGUACAGAACG [C11U A57G U59C G67A] | ≤ 0.5
4 | GUUCCGUUGGUGUAAUGGUAACGCGUCUCCCUCCUAAGGAGAAGCCUGCGGGUUCGAGUCCGGUCCGGAACG [C11U A45C C62G A65C] | ≤ 0.5
5 | GUUCCGUUGGUGUAAUGGUAACGCGUCUCCCUCCUAAGGUGAAGACUGCGGGUUCGAGUCCCGUACGGCACG [C11U A40U A69C] | 0.646
6 | GUUCCGUUGGUGUAAUGGUAACGCGUCUCCCUCCUAAGGAGAAGUCUGCGGGUUCGCAUCCCGUACGGAACG [C11U A45U A57C G58A] | 0.61
7 | GUUCCGUUGGUGUAAUGGUAACGCGUCUCCCUCCUAAGGAGAAGACUGCGGGUUCGCGUUCCGUACCGAACG [C11U A57C C60U G67C] | 0.589
8 | GUUCCGUUGGUGUAAUGGUAACGCGUCUCCCUCCUAAGGAGAAGACUGCGGGUUCGGGUCCCGUACGGUACG [C11U A57G A69U] | 0.718
9 | GUUCCGUUGGUGUAAUGGUAACGCGUCUCCCUCCUAAGGUGAAGACUGCGGGUUCGAGUCCCGUAGGGAACG [C11U A40U C66G] | ≤ 0.5
10 | GUUCCGUUGGUGUAAUGGUAACGCGUCUCCCUCCUAAGGAGAUGACUGCGGGUUCGAGUCCAGUACGGAACG [C11U A43U C62A] | 0.605
11 | GUUCCGUUGGUGUAAUGGUAACGCGUCUCCCUCCUAAGGAGAAGGCUGCGGGUUCGAGUCCCGUACGGAACG [C11U A45G] | 0.96
12 | GUUCCGUUGGUGUAAUGGUAAGGCGUCUCCCUCCUAAGGAGAAGACUGCGGGUUCGAGUCCCGUACGGAACG [C11U C22G] | 0.875
13 | GUUCCGUUGGUGUAAUGGUAACGCGUCUCCCUCCUAAGGAGAAGACUGCGGGUUCGCGUCCCAUACGGAACG [C11U A57C G63A] | ≤ 0.5
14 | GUUCCGUUGGUGUAAUGGUAACGCGUCUCCCUCCUAAGGUGAAGACUGCGGGUUCGAGUCCCGUACGGAACG [C11U A40U] | 0.787
15 | GUUCCGUUGGUGUAAUGGUAACGCGUCUCCCUCCUAAGGAGAUGAGUGCGGGUUCGAGUCCCGUACGGAACG [C11U A43U C46G] | 0.723
16 | GUUCCGUUGGUGUAAUGGUAACGCGUCUCCCUCCUAAGGAGAAGUCUGCGGGUUCGAGUCCCGUACGGACCG [C11U A45U A70C] | 1.06
17 | GUUCCGUUGGUGUAAUGGUAACGCGUCUCCCUCCUAAGGAGAAGACUGCGGGUUCGAGUCCCGUUAGGAACG [C11U A65U C66A] | ≤ 0.5
18 | GUUCCGUUGGUGUAAUGGUAACGCGUCUCCCUCCUAAGGAGAAGACUGCGGGUUCGAGUCCCGUUCGCAACG [C11U A65U G68C] | 0.592
19 | GUUCCGUUGGUGUAAUGGUAACGCGUCUCCCUCCUAAGGAGAAGGCUGCGGGUUCGAAUCCCGUGCGGAACG [C11U A45G G58A A65G] | 1.11

Row | Variant | yeast fitness
20 | GUUCCGUUGGUGUAAUGGUAACGCGUCUCCCUCCUAAGGAGGAGACUGCGGGUUCGAGUGCCGUACGGAACG [C11U A42G C60G] | ≤ 0.5
21 | GUUCCGUUGGUGUAAUGGUAAGGCGUCUCCCUCCUGAGGAGAAGACUGCGGGUUCGAGUCCCGUUCGGAACG [C11U C22G A36G A65U] | 0.554
22 | GUUCCGUUGGUGUAAUGGUAACGCGUCUCCCUCCUAAGGAGAAGACUGCGGGUUCGAGUCCCGUUCGGCACG [C11U A65U A69C] | 0.588
23 | GUUCCGUUGGUGUAAUGGUAACGCGUCUCCCUCCUAAGGAGAAGACUGCGGGUUCGAGUCCCGUACGGUACG [C11U A69U] | 0.949
24 | GUUCCGUUGGUGUAAUGGUAACGCGUCUCCCUCCUAAGGAGAAGUCUGCGGGUGCGAGUCCCGUACGGAACG [C11U A45U U54G] | ≤ 0.5
25 | GUUCCGUUGGUGUAAUGGUAACGCGUCUCCCUCCUAAGGAGGAGACUACGGGUUCGAGUCCCGUACGGAACG [C11U A42G G48A] | 0.678
26 | GUUCCGUUGGUGUAAUGGUAACGCGUCUCCCUCCUAAGGAGAGGACUGCGGGUUCGCGUCCCGUACGGAACG [C11U A43G A57C] | ≤ 0.5
27 | GUUCCGUUGGUGUAAUGGUAACGCGUCUCCCUCCUAAGGAGAAGCCUGCGGGUUCGAGUCCCGUACGGAUCG [C11U A45C A70U] | 0.582
28 | GUUCCGUUGGUGUAAUGGUAAGGCGUCUCCCUCCUAAGGCAAAGACAGCGGGCUCGAGUCCCGUACCGAACG [C11U C22G A40C G41A U47A U53C G67C] | ≤ 0.5
29 | GUUCCGUUGGUGUAAUGGUAACGCGUCUCCCUCCUAAGGAGACGACUGCGGGUUCAAGUCCCGUACGGAACG [C11U A43C G56A] | 0.692
30 | GUUCCGUUGGUGUAAUGGUAACGCGUCUCCCUCCUAAGGAGAAGGCUGCGGGUUCGAGACCCGUACGGAACG [C11U A45G U59A] | 0.526
31 | GUUCCGUUGGUGUAAUGGUAACGCGUCUCCCUCCUAAGGAGAAGGGAGCGGGUUCGAGUCCGGUCCGGAACG [C11U A45G C46G U47A C62G A65C] | 0.533
32 | GUUCCGUUGGUGUAAUGGUAACGCGUCUCCCUCCUAAGGAGUGGACUGCGGGUUCGAGUCACGUACGGAACG [C11U A42U A43G C61A] | ≤ 0.5
33 | GUUCCGUUGGUGUAAUGGUAACGCGUCUCCCUCCUAAGGAGUAGACUGCGGGUUCGAGUCCCGUACCGAACG [C11U A42U G67C] | 0.536
34 | GUUCCGUUGGUGUAAUGGUAACGCGUCUCCCUCCUAAGGAGAAGACUGCGGGUUCGAGUCCCGUUCGGAGCG [C11U A65U A70G] | 0.696
35 | GUUCCGUUGGUGUAAUGGUAACGCGUCUCCCUCCUAAGGAGAUGACUGCGGGUUCGAGUCCCCUACGGAACG [C11U A43U G63C] | 0.558
36 | GUUCCGUUGGUGUAAUGGUAACGCGUCUCCCUCCUAAGGAGCAGACUGCGGGUUCGAGUCCCGUGCGGAACG [C11U A42C A65G] | 0.658
37 | GUUCCGUUGGUGUAAUGGUAAAGGGUCUCCCUCCUGAGCAGAAGACUGCGGGUUUGAGUCCCGUAUGGAACG [C11U C22A C24G A36G G39C C55U C66U] | ≤ 0.5
38 | GUUCCGUUGGUGUAAUGGUAACGCGUCUCCCUCCUAAGGAGGAGACUGAGGGUUCGCGUCCCGUACGGAACG [C11U A42G C49A A57C] | 0.51
